Only some compounds are listed: those with a hit (about 2% of all), similar ones and a draw of the others.
PvdQ inh = P. aeruginosa PvdQ acylase inhibition; purified PvdQ acylase, fluorescence plate reader; inhibition, % at 10 µM; hit rate 0.063% among 340,000; in the data active = inhibition above about 30%, passing the limit was not always enough;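 note: 0% = vehicle neutral wells and 100% = reference inhibitor wells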
PLCb3 inh = inhibitors of human phospholipase C beta3; Purified PLC-beta3, fluorogenic substrate, fluorescence; inhibition, % at 12.2 µM; hit rate 0.18% among 370,000; AID 720704; in the data active = inhibition above about 11%;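 note: 0% = median of compound wells on plate and 100% = full blocker control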
PLCg1 inh = inhibitors of human phospholipase C gamma1. hit rate 0.84% among 370,000. P19174. inhibition, % at 12.2 µM. purified PLC-gamma1, fluorogenic substrate, fluorescence
Target sequence (P19174 whole entry, looked up): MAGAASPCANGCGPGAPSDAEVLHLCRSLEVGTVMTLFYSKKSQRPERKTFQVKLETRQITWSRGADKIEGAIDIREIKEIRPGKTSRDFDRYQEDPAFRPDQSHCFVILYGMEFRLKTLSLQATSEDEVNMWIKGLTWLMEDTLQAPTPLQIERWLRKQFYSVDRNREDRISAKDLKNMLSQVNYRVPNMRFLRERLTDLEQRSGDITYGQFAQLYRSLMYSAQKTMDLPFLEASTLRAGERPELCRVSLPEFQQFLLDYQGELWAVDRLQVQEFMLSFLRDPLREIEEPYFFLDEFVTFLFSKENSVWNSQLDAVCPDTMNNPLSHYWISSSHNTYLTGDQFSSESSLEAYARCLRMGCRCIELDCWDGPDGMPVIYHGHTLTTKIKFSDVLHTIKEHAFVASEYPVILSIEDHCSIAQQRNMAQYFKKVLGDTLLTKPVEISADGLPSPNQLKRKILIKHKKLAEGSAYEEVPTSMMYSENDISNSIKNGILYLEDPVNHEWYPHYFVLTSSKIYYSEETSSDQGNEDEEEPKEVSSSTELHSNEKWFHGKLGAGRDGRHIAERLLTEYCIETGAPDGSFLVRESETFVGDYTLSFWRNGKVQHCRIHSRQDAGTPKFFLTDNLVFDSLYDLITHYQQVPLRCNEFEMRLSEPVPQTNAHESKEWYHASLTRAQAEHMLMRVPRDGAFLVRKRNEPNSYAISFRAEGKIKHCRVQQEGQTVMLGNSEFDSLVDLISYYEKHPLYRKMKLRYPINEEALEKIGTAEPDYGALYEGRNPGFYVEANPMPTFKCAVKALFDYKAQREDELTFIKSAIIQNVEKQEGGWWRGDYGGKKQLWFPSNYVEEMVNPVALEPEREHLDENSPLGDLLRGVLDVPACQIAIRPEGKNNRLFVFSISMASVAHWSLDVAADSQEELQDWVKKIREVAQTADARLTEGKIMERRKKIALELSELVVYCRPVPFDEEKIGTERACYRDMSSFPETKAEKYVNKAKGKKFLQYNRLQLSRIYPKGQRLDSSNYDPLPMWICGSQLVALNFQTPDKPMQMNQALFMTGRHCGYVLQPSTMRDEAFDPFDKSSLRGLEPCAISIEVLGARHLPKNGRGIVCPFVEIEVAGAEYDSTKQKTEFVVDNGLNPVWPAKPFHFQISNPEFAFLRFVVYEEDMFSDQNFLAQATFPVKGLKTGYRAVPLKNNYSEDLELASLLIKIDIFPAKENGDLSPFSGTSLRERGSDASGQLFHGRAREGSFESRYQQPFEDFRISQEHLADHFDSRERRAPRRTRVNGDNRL
VIM-2 inhibitor = inhibitors of Pseudomonas aeruginosa VIM-2 metallo-beta-lactamase | purified VIM-2, nitrocefin hydrolysis, epi-absorbance fluorescence | inhibition, % at 5.6 µM | hit rate 0.89% among 290,000;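 active = inhibition above the mean of all tested compounds plus 3 SD, cutoff set per screening run, cut at about 7.5% in these data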;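 note: red hydrolysis product quenches plate fluorescence so inhibitors raise well fluorescence; 0% = enzyme with DMSO and 100% = DMSO without enzyme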
IMP-1 inh-1 = inhibitors of Pseudomonas aeruginosa IMP-1 metallo-beta-lactamase. purified IMP-1, nitrocefin hydrolysis, epi-absorbance fluorescence. inhibition, % at 5.6 µM. hit rate 0.45% among 290,000;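 active = inhibition above the mean plus 3 SD of all compounds in the same screening run, cut at about 4.5% in these data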;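 note: 0% = IMP-1 with DMSO and 100% = DMSO wells lacking enzyme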
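system = purified recombinant IMP-1 beta-lactamase | amount = 0.2 nM IMP-1, as dispensed | medium = HEPES buffer pH 7.1 with ZnSO4 and Brij 35 | times = 25 °C, 15 min preincubation, 25 min reaction | detection = plate fluorescence quenching by hydrolysis product, ex 480/em 530 nm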
IMP-1 inh-2 = IMP-1 inhibition, counter-screen for VIM-2 inhibitors; shares compounds with VIM-2 inhibitor; purified IMP-1, nitrocefin hydrolysis, epi-absorbance fluorescence; inhibition, % at 5.6 µM; 1,300 tested, under 10 active; AID 1856; call rule not given here;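 note: 0% = enzyme with vehicle and 100% = vehicle without enzyme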
VIM-2 FRET ctr = VIM-2 FRET inhibition, artifact counter-screen; shares compounds with VIM-2 inhibitor; purified VIM-2, CCF2 FRET substrate hydrolysis; inhibition, % at 5.6 µM; hit rate 23% among 1,300; AID 1857;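 active = inhibition above the mean of all tested compounds plus 3 SD, cut at about 19% in these data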;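 note: 0% = VIM-2 plus DMSO and 100% = no enzyme wells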
TEM-1 inh = TEM-1 inhibition, counter-screen for VIM-2 inhibitors | shares compounds with VIM-2 inhibitor | Purified TEM-1, nitrocefin hydrolysis, epi-absorbance fluorescence | inhibition, % at 5.6 µM | hit rate 3% among 1,300 | AID 1866;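 active = inhibition above that campaign's mean inhibition plus 3 SD, cut at about 0.46% in these data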;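 note: 0% = TEM-1 with DMSO and 100% = TEM-1 with 100 µM potassium clavulanate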
VIM-2 inh conf = confirmation of P. aeruginosa VIM-2 metallo-beta-lactamase inhibitors | shares compounds with VIM-2 inhibitor | purified VIM-2, nitrocefin hydrolysis, epi-absorbance | inhibition, % at 5.6 µM | hit rate 96% among 1,300;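 active = inhibition of the VIM-2 beta-lactamase enzyme above about 11% from the earlier first-round screen, limit read from the data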;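 note: 0% = VIM-2 with DMSO and 100% = buffer wells without enzyme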
PLCgamma1 ctr = counter-screen for PLC-beta3 inhibitors: inhibitors of human PLC-gamma1 | shares compounds with PLCg1 inh | purified PLC-gamma1, fluorogenic substrate, fluorescence | inhibition, % at 12.3 µM | hit rate 3.1% among 3,300
PLCb3 confirm = human PLC-beta3 inhibition, confirmation; hit rate 1% among 3,300; inhibition, % at 12.3 µM; purified PLC-beta3, fluorogenic substrate fluorescence; AID 743261; shares compounds with PLCg1 inh; in the data active = inhibition above about 11%
* hit, by the source's call; x = no result shown. Cut-off read from the data, not from the text of the source, unless noted: active = inhibition above about 9.5%; inactive = the rest.

SMILES	PvdQ inh	PLCb3 inh	PLCg1 inh	VIM-2 inhibitor	IMP-1 inh-1	PLCgamma1 ctr	PLCb3 confirm	others
Cc1cc(OCC(=O)NC(Cc2ccc(Cl)cc2)C(=O)O)c2c3c(c(=O)oc2c1)CCC3 (stereo not given)	-12.7	-156.4	-120.5	19.1*	-1.5	x	x	IMP-1 inh-2=-3.6;VIM-2 FRET ctr=32.9*;TEM-1 inh=-7.5;VIM-2 inh conf=19.2*
COc1ccc(CC(=O)N(CCN(C)C)CC2CCCN(Cc3ccccc3F)C2)cc1 (stereo not given)	-12.1	-0.7	13.3*	1.1	0.3	-1.4	-2.1
CC(C)CCP(=O)(O)O	x	3.0	2.8	x	x	x	x
O=C1NCN(c2ccccc2)C12CCN(C(CCc1ccccc1)c1nnnn1Cc1ccccc1)CC2 (stereo not given)	x	1.0	-3.1	x	x	x	x
COc1ccc(CCNCc2c(OC)ccc3ccccc23)cc1	-10.8	4.3	9.6*	-1.0	-1.9	36.7*	1.6
Cc1cc(OC(C)C(=O)NCc2ccncc2)c2c3c(c(=O)oc2c1)CCC3 (stereo not given)	-7.0	-78.1	-44.8	26.4*	-2.5	x	x	IMP-1 inh-2=-3.0;VIM-2 FRET ctr=-2.2;TEM-1 inh=-8.4;VIM-2 inh conf=41.7*
O=C1NCN(c2ccccc2)C12CCN(C(c1cccc3ccccc13)c1nnnn1C1CCCCC1)CC2 (stereo not given)	x	2.7	12.5*	x	x	-1.1	-3.4
CN(C=O)CP(=O)(O)CN(C)C=O	-0.5	12.8*	13.0*	0.1	-1.0	-0.9	-0.8
Clc1ccc2c(c1)C(OC1CN3CCC1CC3)c1ccccc1CS2 (stereo not given)	-10.6	-0.5	2.8	0.9	-2.1	x	x
CC[C@]12CCN(CC3(O)CC3)C(Cc3ccc(O)cc31)C2(C)C	x	2.6	-2.2	x	x	x	x
Cc1cc(OCC(=O)N[C@H](C(=O)O)c2ccccc2)c2c3c(c(=O)oc2c1)CCC3	-1.4	-218.9	-172.2	17.4*	-2.5	x	x	IMP-1 inh-2=-3.2;VIM-2 FRET ctr=25.7*;TEM-1 inh=-6.9;VIM-2 inh conf=21.0*
COC(=O)C1=C(c2ccc(-c3ccccc3)c(F)c2)C[C@@H]2CC[C@H]1N2C(=O)NCCOc1ccccc1	4.0	1.6	10.1*	x	x	-1.4	0.3
COC(=O)C1=C(c2cccc(OCc3ccccc3)c2)C[C@@H]2CC[C@H]1N2C(=O)NCCOc1ccccc1	6.2	2.6	10.5*	x	x	0.2	5.4
CSCCC(c1nnnn1C1CCCC1)N1CCC(n2c(=O)[nH]c3ccccc32)CC1 (stereo not given)	x	-0.9	10.1*	x	x	-2.5	3.0
CCCCN1CCN(C(=O)COc2cc(=O)n(C)c3ccccc23)CC1	x	0.5	-1.9	x	x	x	x
CCOC(=O)c1c(C)n(Cc2ccco2)c2ccc(OC)cc12	-6.3	-2.1	-0.8	-0.2	-2.4	x	x
CN1CCN(CCOC2c3ccccc3CSc3ccc(Cl)cc32)CC1 (stereo not given)	-12.7	2.2	12.5*	-2.8	-4.0	3.0	2.7
COC(=O)C1=C(c2cccc(OCc3ccccc3)c2)C[C@@H]2CC[C@H]1N2C(=O)NCCOc1ccccc1Cl	-0.5	3.3	5.1	x	x	x	x
COP(=O)(OC)C(C)NC(=O)OCc1ccccc1 (stereo not given)	x	2.0	0.7	x	x	x	x
COc1ccc(Cl)cc1N=Cc1c(O)n(C)c(=O)n(C)c1=O	-2.1	-8.1	-3.5	13.0*	-1.3	x	x	IMP-1 inh-2=-2.1;VIM-2 FRET ctr=-1.9;TEM-1 inh=-5.1;VIM-2 inh conf=20.6*
O=C1C(=O)c2ccccc2-c2ccccc21	-0.1	2.4	57.1*	16.5*	0.7	42.9*	6.2	IMP-1 inh-2=-5.3;VIM-2 FRET ctr=-5.5;TEM-1 inh=-4.4;VIM-2 inh conf=18.4*
NC(=O)OCCCc1ccccc1	-15.7	0.2	11.2*	x	x	-7.0	-2.4
COC(=O)C(O)(c1ccc(NC(=O)Oc2ccccc2)cc1)C(F)(F)F (stereo not given)	2.7	0.7	3.3	-2.9	-2.6	x	x
CCC(=NCc1ccco1)c1c(O)n(C2CCCCC2)c(=O)[nH]c1=O	-4.7	12.4*	0.6	1.1	-5.0	-1.5	20.8*
CCN(CC)CCCN=Cc1c(O)n(CCc2ccc(OC)c(OC)c2)c(=O)[nH]c1=O	-15.2	0.3	18.3*	-1.1	-3.3	-2.1	-0.2
SMILES	PvdQ inh	PLCb3 inh	PLCg1 inh	VIM-2 inhibitor	IMP-1 inh-1	PLCgamma1 ctr	PLCb3 confirm	others
Cc1c(P(=S)(c2ccccc2)c2ccccc2)c2ccccc2n1C	x	1.0	-0.2	x	x	x	x
CN1C[C@H](O)[C@H]2C[C@@H]1c1ccccc1O2	x	1.0	0.3	x	x	x	x
Cc1ccc(OC(=O)N(C)C[C@H]2OCc3cnnn3CCCC(=O)N([C@@H](C)CO)C[C@@H]2C)cc1	x	0.3	0.2	x	x	x	x
O=C1NCN(c2ccccc2)C12CCN(C(c1cccc3ccccc13)c1nnnn1C1CCCC1)CC2 (stereo not given)	x	-0.5	-0.8	x	x	x	x
CCOC(=O)[C@]12Cc3cc(Cl)ccc3[C@H]1N(C1CCCCC1)C(=O)c1cc(OC)ccc12	x	-0.6	1.4	x	x	x	x
CN(C)CCN(CC1CCCN(Cc2ccccc2F)C1)C(=O)Cc1ccccc1F (stereo not given)	0.3	-3.5	1.1	-1.5	-4.2	x	x
CSCCC(c1nnnn1Cc1ccccc1)N1CCC2(CC1)C(=O)NCN2c1ccccc1 (stereo not given)	x	1.3	11.1*	x	x	-0.9	-0.5
CN1CCN(c2ccc(NC(=O)Oc3ccccc3)cc2)CC1	4.1	-0.3	-1.0	28.9*	-4.5	x	x	IMP-1 inh-2=-5.0;VIM-2 FRET ctr=-3.8;TEM-1 inh=-6.4;VIM-2 inh conf=24.2*
CC1CCC/C=C/C2CC(O)CC2C(O)/C=C/C(=O)O1 (stereo not given)	-2.7	6.7	14.7*	-0.2	-4.0	-7.9	-1.8
Cc1cc(OC(C)C(=O)NCc2ccncc2)c2c3c(c(=O)oc2c1)CCCC3 (stereo not given)	6.7	-76.4	-50.9	26.3*	3.1	x	x	IMP-1 inh-2=-2.5;VIM-2 FRET ctr=-4.1;TEM-1 inh=-9.3;VIM-2 inh conf=31.7*
Cc1cc(OCC(=O)NCc2ccncc2)c2c3c(c(=O)oc2c1)CCCC3	-7.2	-41.9	-13.2	40.2*	-1.9	x	x	IMP-1 inh-2=-3.0;VIM-2 FRET ctr=2.1;TEM-1 inh=-11.8;VIM-2 inh conf=51.6*
Cc1cc(OCC(=O)N[C@@H](Cc2ccccc2)C(=O)O)c2c3c(c(=O)oc2c1)CCC3	15.4	-209.1	-184.0	1.6	-2.7	x	x
CCC(=NCc1cccnc1)c1c(O)n(C2CCCCC2)c(=O)[nH]c1=O	-9.7	-1.7	-4.1	-1.5	-1.2	x	x
CCOC(=O)c1c(C)n(CCN2CCN(C)CC2)c2ccc(OC)cc12	-15.6	x	x	60.7*	-0.7	x	x	IMP-1 inh-2=0.5;VIM-2 FRET ctr=1.6;TEM-1 inh=0.0;VIM-2 inh conf=79.9*

High-throughput results deposited in PubChem by several laboratories.
